Test results as given in ChEMBL document CHEMBL4270642, “Boronic ester-linked macrocyclic lipopeptides as serine protease inhibitors targeting Escherichia coli type I signal peptidase” (Eur J Med Chem, 2018).
In brackets after ≈: the same amount, converted by molar mass.

What was measured:
[1] = target: Signal peptidase I (Escherichia coli K-12) (UniProt P00803); test: Inhibition of Escherichia coli type 1 signal peptidase lepB assessed as residual activity at 0.0781 uM preincubated for 10 mins followed by Dabcyl-VGGTATAYGAFSRPGLE-(EDANS)-OH substrate addition measured after 2 hrs by FRET based assay (reference value: 100%)
Chain of Signal peptidase I (Escherichia coli K-12) (P00803 whole entry): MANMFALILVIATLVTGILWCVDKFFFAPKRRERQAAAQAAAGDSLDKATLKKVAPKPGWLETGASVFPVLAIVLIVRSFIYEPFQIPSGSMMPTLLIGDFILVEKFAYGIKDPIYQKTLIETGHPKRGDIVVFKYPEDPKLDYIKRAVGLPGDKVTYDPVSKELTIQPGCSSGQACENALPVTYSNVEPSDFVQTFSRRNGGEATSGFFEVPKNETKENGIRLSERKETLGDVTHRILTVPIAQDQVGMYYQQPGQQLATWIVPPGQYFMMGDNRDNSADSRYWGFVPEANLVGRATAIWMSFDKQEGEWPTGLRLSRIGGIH
Outline: (§1)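 EcLepB (about 50 nM estimated) preincubated 10 min with compound. Reaction started with Dabcyl/EDANS FRET peptide at 8 µM final (Km 20 µM). Fluorescence followed continuously at 535 nm, 22 °C, for 2 h. Cleavage rates plotted against inhibitor concentration; IC50 from non-linear regression of sigmoidal dose-response curves.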

[2] = test system: Pseudomonas aeruginosa; test: Antibacterial activity against efflux defective Pseudomonas aeruginosa PAO750 after 16 to 20 hrs by broth microdilution method; format: functional
Outline: (§2)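 Broth microdilution in cation-adjusted Mueller-Hinton II per EUCAST/CLSI; two-fold compound series 64 down to 0.25 µg/mL final. Inoculum from fresh colonies (non-selective agar, 18-24 h, 35 ± 2 °C), adjusted to 0.5 McFarland, diluted to about 5 × 10^5 CFU/mL final. Static incubation 16-20 h at 35 ± 2 °C; MIC read visually as complete growth inhibition against medium-only wells.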

[3] = test system: Acinetobacter baumannii; test: Antibacterial activity against Acinetobacter baumannii ATCC 19606 after 16 to 20 hrs by broth microdilution method; format: functional; details: ATCC 19606 = CIP 70.34 = JCM 6841; outline: as §2
[4] = test system: HepG2; test: Cytotoxicity against human HepG2 cells after 72 hrs by FMSA; format: cell-based; details: HepG2, 72 h
Outline: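 HepG2 (ATCC) grown in EMEM with 10% FBS, pen/strep, 2 mM L-glutamine, used up to 20 passages. Seeded at 1000 cells/well, cultured overnight, then dosed acoustically from DMSO stocks. Eight two-fold dilutions in duplicate from top 64 or 32 µM; 72 h at 37 °C, 5% CO2. Fluorescein diacetate hydrolysis read at ex 485/em 530 nm; IC50 by non-linear regression.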

[5] = test system: Staphylococcus aureus; test: Antibacterial activity against Staphylococcus aureus ATCC 29213 after 16 to 20 hrs by broth microdilution method; format: functional; outline: as §2
[6] = target: Signal peptidase I (Escherichia coli K-12) (UniProt P00803); test: Inhibition of Escherichia coli type 1 signal peptidase lepB assessed as residual activity at 0.0391 uM preincubated for 10 mins followed by Dabcyl-VGGTATAYGAFSRPGLE-(EDANS)-OH substrate addition measured after 2 hrs by FRET based assay (reference value: 100%); outline: as §1
[7] = target: Signal peptidase I (Escherichia coli K-12) (UniProt P00803); test: Inhibition of Escherichia coli type 1 signal peptidase lepB assessed as residual activity at 0.0024 uM preincubated for 10 mins followed by Dabcyl-VGGTATAYGAFSRPGLE-(EDANS)-OH substrate addition measured after 2 hrs by FRET based assay (reference value: 100%); outline: as §1
[8] = target: Signal peptidase I (Escherichia coli K-12) (UniProt P00803); test: Inhibition of Escherichia coli type 1 signal peptidase lepB assessed as residual activity at 0.3125 uM preincubated for 10 mins followed by Dabcyl-VGGTATAYGAFSRPGLE-(EDANS)-OH substrate addition measured after 2 hrs by FRET based assay (reference value: 100%); outline: as §1
[9] = target: Signal peptidase I (Escherichia coli K-12) (UniProt P00803); test: Inhibition of Escherichia coli type 1 signal peptidase lepB assessed as residual activity at 0.1563 uM preincubated for 10 mins followed by Dabcyl-VGGTATAYGAFSRPGLE-(EDANS)-OH substrate addition measured after 2 hrs by FRET based assay (reference value: 100%); outline: as §1
[10] = target: Signal peptidase I (Escherichia coli K-12) (UniProt P00803); test: Inhibition of Escherichia coli type 1 signal peptidase lepB assessed as residual activity at 0.625 uM preincubated for 10 mins followed by Dabcyl-VGGTATAYGAFSRPGLE-(EDANS)-OH substrate addition measured after 2 hrs by FRET based assay (reference value: 100%); outline: as §1
[11] = test system: Escherichia coli; test: Antibacterial activity against Escherichia coli ATCC 25922 after 16 to 20 hrs by broth microdilution method; format: functional; outline: as §2
[12] = target: Signal peptidase I (Escherichia coli K-12) (UniProt P00803); test: Inhibition of Escherichia coli type 1 signal peptidase lepB assessed as residual activity at 0.0098 uM preincubated for 10 mins followed by Dabcyl-VGGTATAYGAFSRPGLE-(EDANS)-OH substrate addition measured after 2 hrs by FRET based assay (reference value: 100%); outline: as §1
[13] = test system: Escherichia coli; test: Antibacterial activity against tolC deficient Escherichia coli CH3130 after 16 to 20 hrs by broth microdilution method; format: functional; outline: as §2
[14] = target: Signal peptidase I (Escherichia coli K-12) (UniProt P00803); test: Inhibition of Escherichia coli type 1 signal peptidase lepB assessed as residual activity at 0.0049 uM preincubated for 10 mins followed by Dabcyl-VGGTATAYGAFSRPGLE-(EDANS)-OH substrate addition measured after 2 hrs by FRET based assay (reference value: 100%); outline: as §1
[15] = Hemolytic activity in human RBC at 100 uM after 45 mins by spectrophotometric method relative to control; format: ADME, cell-based, Erythrocyte; details: red blood cells (erythrocytes), read-out: Activity
Outline: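 Heparinized human blood; red cells washed three times in Tyrode buffer pH 7.4. Compound at 100 µM final with 1% DMSO and 50% RBC, shaken (250 rpm) 45 min at 37 °C. Cells pelleted (1000 × g, 10 min); supernatant haemoglobin at 540 nm. Percent lysis relative to buffer-only and 2% Triton X-100 controls.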

[16] = test system: Klebsiella pneumoniae; test: Antibacterial activity against Klebsiella pneumoniae ATCC 13883 after 16 to 20 hrs by broth microdilution method; format: functional; outline: as §2
[17] = target: Signal peptidase I (Escherichia coli K-12) (UniProt P00803); test: Inhibition of Escherichia coli type 1 signal peptidase lepB assessed as residual activity at 2.5 uM preincubated for 10 mins followed by Dabcyl-VGGTATAYGAFSRPGLE-(EDANS)-OH substrate addition measured after 2 hrs by FRET based assay (reference value: 100%); outline: as §1
[18] = test system: Escherichia coli; test: Antibacterial activity against Escherichia coli D22 CGSG 5163 harboring Ips mutant after 16 to 20 hrs by broth microdilution method; format: functional
Outline: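 Broth microdilution in cation-adjusted Mueller-Hinton II broth, following EUCAST and CLSI guidelines. Two-fold series at final concentrations 64 down to 0.25 µg/mL, with medium-only and growth controls. Inoculum from fresh colonies (18-24 h, 35 °C ± 2 °C) adjusted to 0.5 McFarland, final ≈5 × 10^5 CFU/mL. Plates incubated unshaken 16-20 h at 35 °C ± 2 °C. MIC read visually as complete inhibition of growth.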

[19] = target: Signal peptidase I (Escherichia coli K-12) (UniProt P00803); test: Inhibition of Escherichia coli type 1 signal peptidase lepB assessed as residual activity at 0.0195 uM preincubated for 10 mins followed by Dabcyl-VGGTATAYGAFSRPGLE-(EDANS)-OH substrate addition measured after 2 hrs by FRET based assay (reference value: 100%); outline: as §1
[20] = target: Signal peptidase I (Escherichia coli K-12) (UniProt P00803); test: Inhibition of Escherichia coli type 1 signal peptidase lepB assessed as residual activity at 5 uM preincubated for 10 mins followed by Dabcyl-VGGTATAYGAFSRPGLE-(EDANS)-OH substrate addition measured after 2 hrs by FRET based assay (reference value: 100%); outline: as §1
[21] = target: Signal peptidase I (Escherichia coli K-12) (UniProt P00803); test: Inhibition of Escherichia coli type 1 signal peptidase lepB assessed as residual activity at 0.0012 uM preincubated for 10 mins followed by Dabcyl-VGGTATAYGAFSRPGLE-(EDANS)-OH substrate addition measured after 2 hrs by FRET based assay (reference value: 100%); outline: as §1
[22] = target: Signal peptidase I (Escherichia coli K-12, UniProt P00803); test: Inhibition of Escherichia coli type 1 signal peptidase lepB preincubated for 10 mins followed by Dabcyl-VGGTATAYGAFSRPGLE-(EDANS)-OH substrate addition measured after 2 hrs by FRET based assay; outline: as §1
Chain of Signal peptidase I (P00803 whole entry): as above

[23] = target: Signal peptidase I (Escherichia coli K-12) (UniProt P00803); test: Inhibition of Escherichia coli type 1 signal peptidase lepB assessed as residual activity at 1.25 uM preincubated for 10 mins followed by Dabcyl-VGGTATAYGAFSRPGLE-(EDANS)-OH substrate addition measured after 2 hrs by FRET based assay (reference value: 100%); outline: as §1
[24] = target: Signal peptidase I (Escherichia coli K-12) (UniProt P00803); test: Inhibition of Escherichia coli type 1 signal peptidase lepB assessed as residual activity at 10 uM preincubated for 10 mins followed by Dabcyl-VGGTATAYGAFSRPGLE-(EDANS)-OH substrate addition measured after 2 hrs by FRET based assay (reference value: 100%); outline: as §1
[25] = test system: Pseudomonas aeruginosa; test: Antibacterial activity against Pseudomonas aeruginosa PAO1 after 16 to 20 hrs by broth microdilution method; format: functional; outline: as §2

SMILES | Activity [1] [%] | MIC [2] [µg/mL] | MIC [3] [µg/mL] | IC50 [4] [µM] | MIC [5] [µg/mL] | Activity [6] [%] | Activity [7] [%] | Activity [8] [%] | Activity [9] [%] | Activity [10] [%] | MIC [11] | Activity [12] [%] | MIC [13] [µg/mL] | Activity [14] [%] | hemolysis at 0.75 h, 100 µM [15] [%] | MIC [16] [µg/mL] | Activity [17] [%] | MIC [18] [µg/mL] | Activity [19] [%] | IC50 [22] [µM] | further results
CCCCCCC#Cc1cncc(C(=O)N[C@@H](CCCN)C(=O)N[C@H](C(=O)N[C@@H](C)C(=O)N[C@H]2Cc3cn(nn3)CCO[C@@H]3C[C@@H]4OB(O[C@@H]4C3)[C@H](C)NC2=O)[C@@H](C)O)c1 | 26.8 | > 64 | > 64 | > 64 | 32 (≈ 38.3 µM) | 53.7 | 93.6 | 13.4 | 10.6 | 13 | > 64 µg/mL | 82.7 | 64 (≈ 76.7 µM) | 91 | 0.01 | > 64 | 8.2 | > 64 | 75.2 | 0.041 | Activity [20]: 2.3%; Activity [21]: 106%; Activity [23]: 7.9%; Activity [24]: -1.2%; MIC [25]: > 64 µg/mL
C[C@@H]1NC(=O)[C@@H](NC(=O)[C@H](C)NC(=O)[C@@H](NC(=O)[C@H](CCCN)NC(=O)c2ccc(=O)n(-c3ccccc3)c2)[C@@H](C)O)Cc2cn(nn2)CCO[C@@H]2C[C@@H]3OB1O[C@@H]3C2 | 100 | > 64 | > 64 | > 64 | > 64 | 91.6 | 82.4 | 69.5 | 105 | 66.9 | > 64 µg/mL | 101 | > 64 | 97.5 | 0.04 | > 64 | 42.8 | > 64 | 104 | 1.66 | Activity [20]: 26.8%; Activity [21]: 84.6%; Activity [23]: 62.1%; Activity [24]: 10.4%; MIC [25]: > 64 µg/mL
CCCCCCc1ccc(-c2c[nH]c3ccc(C(=O)N[C@@H](CCCN)C(=O)N[C@H](C(=O)N[C@@H](C)C(=O)N[C@H]4Cc5cn(nn5)CCO[C@@H]5C[C@@H]6OB(O[C@@H]6C5)[C@H](C)NC4=O)[C@@H](C)O)cc23)cc1 | 78.1 | 64 (≈ 69.2 µM) | 64 (≈ 69.2 µM) | 23.7 | 16 (≈ 17.3 µM) | 94.2 | 108 | 42.8 | 58.5 | 20.4 | 32 µg/mL | 98.5 | 32 (≈ 34.6 µM) | 99.5 | 2.8 | 64 (≈ 69.2 µM) | 2.9 | 16 (≈ 17.3 µM) | 101 | 0.225 | Activity [20]: -6.8%; Activity [21]: 106%; Activity [23]: 8.1%; Activity [24]: -19.8%; MIC [25]: 64 µg/mL (≈ 69.2 µM)
CCCCCCc1ccc(-n2cc(C(=O)N[C@@H](CCCN)C(=O)N[C@H](C(=O)N[C@@H](C)C(=O)N[C@H]3Cc4cn(nn4)CCO[C@@H]4C[C@@H]5OB(O[C@@H]5C4)[C@H](C)NC3=O)[C@@H](C)O)ccc2=O)cc1 | 95.3 | > 64 | > 64 | > 64 | 64 (≈ 70.9 µM) | 98.3 | 101 | 59.3 | 90 | 32.6 | > 64 µg/mL | 98.8 | > 64 | 101 | 0.03 | > 64 | 17.3 | > 64 | 111 | 0.495 | Activity [20]: 15.8%; Activity [21]: 109%; Activity [23]: 24.3%; Activity [24]: 17%; MIC [25]: > 64 µg/mL
CCCCCCc1ccc(-c2ccc(C(=O)N3CC(CN)C[C@H]3C(=O)N[C@H](C(=O)N[C@@H](C)C(=O)N[C@@H](CC(N)=O)C(=O)N[C@@H](C)B(O)O)[C@@H](C)O)cc2)cc1 (some centres undefined) |  |  |  | 16 |  |  |  |  |  |  | 16 µM |  |  |  | 2.5 |  |  |  |  | 0.006 | 
